Published values pooled from the literature.
Compare with care: the assays were run in different laboratories.
Target: G protein-coupled receptor kinase 3 (GRK3, Homo sapiens, UniProt P35626)
Residues used in one study (P35626 1-688): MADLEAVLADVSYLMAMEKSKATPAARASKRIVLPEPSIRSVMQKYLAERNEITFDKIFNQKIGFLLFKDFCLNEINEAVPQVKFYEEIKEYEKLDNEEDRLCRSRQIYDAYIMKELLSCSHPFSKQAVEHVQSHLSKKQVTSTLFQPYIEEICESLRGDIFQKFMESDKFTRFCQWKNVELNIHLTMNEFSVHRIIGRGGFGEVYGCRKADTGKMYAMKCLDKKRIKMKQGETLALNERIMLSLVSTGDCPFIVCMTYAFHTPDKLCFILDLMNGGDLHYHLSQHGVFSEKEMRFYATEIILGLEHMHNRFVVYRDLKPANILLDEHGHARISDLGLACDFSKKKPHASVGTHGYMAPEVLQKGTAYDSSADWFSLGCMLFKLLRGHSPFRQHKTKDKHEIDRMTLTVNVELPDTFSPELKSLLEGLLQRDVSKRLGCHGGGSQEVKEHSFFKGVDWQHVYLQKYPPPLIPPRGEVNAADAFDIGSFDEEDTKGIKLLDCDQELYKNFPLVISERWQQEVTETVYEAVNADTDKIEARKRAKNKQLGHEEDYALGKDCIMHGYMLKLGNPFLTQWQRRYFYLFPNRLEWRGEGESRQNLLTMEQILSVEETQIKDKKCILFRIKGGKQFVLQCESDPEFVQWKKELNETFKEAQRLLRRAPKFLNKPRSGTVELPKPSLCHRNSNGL

SMILES	assay	conditions	remaining binding [%]
CN(C)C(=O)Cn1cc(-c2nc([C@@](C)(c3ccc(-c4cnc(N)nc4)cc3)C3CC3)no2)cn1	cell-free assay, competition with immobilised ligand	1 µM	86
C[C@H]1CCN(c2nccc(-c3cnn4ncccc34)n2)C1	binding	1 µM	33
COc1cnc(Nc2cccc(S(N)(=O)=O)c2)nc1N1CCN(c2ccccc2)CC1	binding, competition with immobilised ligand	1 µM	72
Cc1nc(N2CC[C@@H](O)C2)ncc1-c1cc(C(F)(F)F)cc2[nH]ncc12	binding, competition with immobilised ligand	1 µM	87
O=C(NCCCN1CCOCC1)c1ccc(Nc2nccc(-c3cc4ccccc4s3)n2)cc1	binding, competition with immobilised ligand	1 µM	88
CN(C)c1nccc(-c2cnn3ncccc23)n1	binding	1 µM	89
CNC(=O)[C@@H]1CC[C@@H](n2c(-c3ccc4cnccc4c3)nc3ccc(C(=O)NCc4cccc(C(N)=O)c4)cc32)C1	binding, competition with immobilised ligand	1 µM	68
COc1ccnn2ncc(-c3ccnc(N(C)C)n3)c12	binding	1 µM	57
O=C(c1ccc(Nc2nccc(-c3cc4ccccc4s3)n2)cc1)N1CCC(N2CCCC2)CC1	binding, competition with immobilised ligand	1 µM	64
CN(CCCC(F)(F)F)c1nccc(-c2cnn3ncccc23)n1	binding	1 µM	100
COc1ncc2cc3ccccc3nc2c1C#N	cell-free assay, competition with immobilised ligand	5 µM	53
O=C(O)[C@@H]1[C@@H](Cn2nnc3ccccc3c2=O)CC[C@H]1C(=O)c1ccc(OCCC2CCOCC2)cc1	cell-free assay, competition with immobilised ligand	1 µM	100
N[C@H]1CCN(c2nccc(-c3cnn4ncccc34)n2)C1	binding	1 µM	66
NS(=O)(=O)c1cc(NC(=O)C2(c3ccccc3Cl)CC2)ccc1Oc1cccc(Cl)c1	cell-free assay, competition with immobilised ligand	1 µM	100
Nc1ncc2c(n1)-c1c([nH]c3ccc(C#CC4CC4)cc13)CCCC2	binding, competition with immobilised ligand	1 µM	97
c1cnn2ncc(-c3ccnc(N4CCC45COC5)n3)c2c1	binding	1 µM	29
O=C(Nc1cnc(Oc2ccc(F)cc2)nc1)N1CCc2ncccc2[C@@H]1c1ccc(F)cc1	cell-free assay, competition with immobilised ligand	1 µM	96
O=C(c1ccc(Nc2ncc(Cl)c(-c3cc4ccccc4s3)n2)cc1)N1CCC(N2CCCC2)CC1	binding, competition with immobilised ligand	1 µM	63
C[C@@H](c1cccc(C#N)c1)n1cc(Cl)cc(C(N)=O)c1=N	cell-free assay, competition with immobilised ligand	1 µM	81
O=C(Nc1c[nH]nc1C(=O)NC1CCNCC1)c1cc(F)cc(F)c1	binding, competition with immobilised ligand	1 µM	82
